High-throughput results from PubChem BioAssay.
This excerpt belongs to a sample that is enriched for hits.
CHOP inh = inhibitors of CHOP promoter induction, primary screen, cell-based, unfolded protein response, luciferase reporter; CHO-K1 CHOP-promoter luciferase, tunicamycin-induced, 15-18 h; inhibition, % at 10 µM; 220,000 compounds, 3.8% hits; AID 2732, 2010;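 active = compounds that reduced the stress-induced luciferase reporter signal by more than about 70% of percent inhibition, limit read from the data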
UPR CHOP act = activators of apoptotic CHOP UPR arm, primary screen, cell-based, CHO-CHOP luciferase reporter, luminescence, uHTS; UPR activation; percent of tunicamycin response over DMSO baseline; AID 449763, 2010; activation, % at 10 µM; 330,000 compounds, 0.34% hits;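 active = at 10 µM dose, activation of 40% or more, normalized to positive control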
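measured by = luciferase luminescence | assay system = CHO-CHOP cells, stable luciferase reporter of PERK-eIF2a-CHOP signalling | amount = 500 reporter cells seeded per well | timing = 6 h compound exposure at 37 °C after overnight seeding | controls = positive tunicamycin 10 µg/mL, negative DMSO alone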
697 NFkB inh = inhibitors of PMA/ionomycin-induced NF-kB reporter, 697 cells, primary screen, B-cell NF-kB inhibitor project, cell-based, luminescence, uHTS. 697 B-cell NF-kB luciferase reporter, 16 h. inhibition, % at 4 µM. 330,000 compounds, 0.33% hits. AID 435022, 2010; in the data active = inhibition above about 35%
Jurkat NFkB inh = inhibitors of induced NF-kB luciferase reporter, primary screen, TCR NF-kB activation inhibitor project, cell-based, luminescence, uHTS; 330,000 compounds, 0.53% hits; Jurkat, PMA/ionomycin-induced NF-kB luciferase reporter; inhibition, % at 4 µM; in the data active = inhibition above about 50%
XBP1 UPR activ = activators of adaptive XBP1 UPR arm, primary screen, cell-based, CHO-XBP1 luciferase reporter, luminescence, uHTS | AID 463104, 2010 | activation, % at 20 µM | IRE1-XBP1 UPR activation; percent of tunicamycin response, DMSO as zero | 330,000 compounds, 0.33% hits;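 active = versus positive control, 20 µM dose yields 30% or more activation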
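Material: CHO-XBP1 cells stably carrying IRE1-XBP1-driven luciferase reporter / Amount: 1000 cells per well / Compound: 20 µM, 1% DMSO / Times: 6 h treatment, 37 °C / Detection: luciferase luminescence / Measure: % activation of reporter signal versus tunicamycin and DMSO controls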
Numbers stand for hits; – = inactive; · = no result given.

SMILES	CHOP inh	UPR CHOP act	697 NFkB inh	Jurkat NFkB inh	XBP1 UPR activ
O=C(Nc1ccc(F)cc1)Nc1ccccc1F	–	–	–	–	–
Cc1sc2ncnc(N/N=C/c3ccccc3O)c2c1C	–	·	·	·	·
COC(=O)c1ccc2c(=O)n(Cc3ccco3)c(SCC(=O)Nc3cc(C)on3)nc2c1	90.7	–	–	–	–
N#Cc1nc(COc2ccc(Cl)cc2)oc1NCc1ccc2c(c1)OCO2	73.3	–	–	–	–
CCN1C(=O)/C(=C\c2ccc(F)cc2)N=C1SCC(=O)NCc1ccco1	–	–	–	–	–
COc1cccc(-c2cc(N)nn2C(=O)Nc2ccc(Cl)cc2)c1	95	–	–	–	–
O=[N+]([O-])c1ccc(OCCO)c(P(=O)(c2ccccc2)c2ccccc2)c1	–	–	–	–	–
CC(NC(=O)C(=O)N/N=C\c1ccc([N+](=O)[O-])cc1)c1ccccc1 (centres undefined)	84.2	–	–	–	–
CC(SCc1ccccc1)C(=O)Nc1ccccc1 (centres undefined)	·	–	–	–	–
Cc1cc(NC(=O)Nc2cccc(C(F)(F)F)c2)no1	93.3	–	–	–	–
Cc1ccc(C2NC(c3ccc(C)cc3)C(C)C(=NO)C2C)cc1 (centres undefined)	84	–	–	–	–
CCCN(CC(=O)Nc1cccc(Br)c1)CC(=O)Nc1ccc(F)c(F)c1F	79	–	–	–	–
Cc1ccc(C(=O)/C=C/c2c[nH]c3ccccc23)cc1	81	–	–	–	–
C=CC[C@H](CC(=O)NCCO)C(=O)N[C@@H](COC(=O)[C@@H](CC=C)Cc1ccc(F)cc1)Cc1ccccc1	·	–	–	–	–
COC(=O)c1c(NC(=O)CSc2ncnc3ccccc23)sc(C)c1C	·	–	–	–	–
Cc1nn(CCO)c2nc(-c3cccs3)cc(C(F)(F)F)c12	85	–	–	–	–
O=C(Nc1ccc(N2CCCC2)cc1)c1ccccc1F	–	–	–	–	–
O=C(COC(=O)c1cc([N+](=O)[O-])ccc1Cl)NC1CCCC1	·	–	–	–	–
CCCCCc1cc(=O)oc2c(C(CCN3CCCCC3)c3ccc(OC)cc3)c(OC)cc(OC)c12 (centres undefined)	71.5	–	–	–	–
Cc1cc(C)nc(SCc2ccc(C(=O)NNC(=O)Nc3cccc(Cl)c3)cc2)n1	96	·	·	·	·
Cc1ccc(NC(=S)N=Nc2c(O)[nH]c3ccccc23)cc1	–	–	–	–	–
O=C(CN(c1ccc(Cl)cc1)S(=O)(=O)c1ccccc1)N/N=C/c1ccco1	–	–	–	–	–
Cc1ccc(-c2nc3ncccc3o2)cc1NC(=S)NC(=O)c1ccco1	–	–	–	–	–
CCOC(=O)c1cccc(Nc2nc(-c3cccnc3)nc3ccccc23)c1	77	–	–	–	–
Cc1cc(C)cc(OCC(=O)NCC2CCCO2)c1 (centres undefined)	73.2	–	–	–	–
SMILES	CHOP inh	UPR CHOP act	697 NFkB inh	Jurkat NFkB inh	XBP1 UPR activ
CCOC(=O)N1CCN(S(=O)(=O)c2ccc(C)c(C)c2C)CC1	–	–	–	–	–
CCC(=O)c1ccc(OCC(O)CN2CCN(C(c3ccccc3)c3ccccc3)CC2)cc1 (centres undefined)	85.8	–	–	–	–
Cc1ccc(-c2nc3ccccc3o2)cc1NC(=S)NC(=O)c1cc2ccccc2o1	85	·	·	·	·
CN(C(=O)CSc1nnc(-c2ccc(OC(F)F)cc2)n1N)C1CCS(=O)(=O)C1 (centres undefined)	·	–	–	–	–
CC(=O)c1cccc(NC(=O)C(C)OC(=O)C2CCC2)c1 (centres undefined)	·	–	–	–	–
CCOc1cc(CNc2ccc(N(C)C)cc2)cc(Br)c1OCC(=O)NC(C)(C)C	94.9	–	–	–	–
O=c1cc(NS(=O)(=O)c2ccccc2)nc(SCc2c(Cl)cccc2Cl)[nH]1	80	–	–	–	–
Cc1ccc(SCC(=O)NC(=O)NCc2ccccc2)c(C)c1	81	–	–	–	–
C[C@H](N)c1nnc(SCC(=O)c2ccc(Cl)cc2)o1	–	–	–	–	–
Cc1ccc(C(=O)Nc2ccc3c(c2)OCO3)cc1Cl	·	–	–	–	–
Cc1ccc(Cn2cccc2/C=C2/C(=N)N3C=CSC3=NC2=O)cc1	94	–	–	–	–
NC(=O)c1c(-c2ccc(Cl)cc2Cl)csc1NC(=O)Cc1ccccc1	73	·	·	·	·
O=C1C2C3C=CC(CC3)C2C(=O)N1/N=C/c1c(O)ccc2ccccc12 (centres undefined)	71.6	–	–	–	–
CCOc1ccc(N=C2SCC(=O)N2CC)cc1	·	–	–	–	–
Cn1c(-c2c(N)n(-c3ccccc3)c3nc4ccccc4nc23)nc2ccccc21	74	·	·	·	·
Cc1onc(-c2c(Cl)cccc2Cl)c1/C(N)=N/OC(=O)C1CC1	–	–	–	–	–
O=C(/C=C/c1ccccc1)c1cc(Br)ccc(=O)c1O	–	–	–	–	–
O=[N+]([O-])c1ccc(/C=N/Nc2nc(-c3ccccc3)c3cc(Br)ccc3n2)o1	82	–	–	–	–
O=C(Nc1ccc2c(c1)C(=O)N(CC1CCCO1)C2=O)c1cccc(Br)c1 (centres undefined)	73	–	–	–	–
Cc1oc2cc3oc(=O)c(CCC(=O)NCCN4CCOCC4)c(C)c3cc2c1C	·	–	–	–	–
COC(=O)c1ccc2c(=O)n(CC3CCCO3)c(SCC(=O)Nc3ccccc3OC)nc2c1 (centres undefined)	–	–	–	–	–
O=C(NC(Nc1ncc(S(=O)(=O)c2ccc([N+](=O)[O-])cc2)s1)(C(F)(F)F)C(F)(F)F)c1ccc(Cl)cc1	88	–	–	–	–
CSc1cc(/C=N/O)c(SC)s1	–	–	–	–	–
N#Cc1nc(COc2ccccc2F)oc1NCCc1ccccc1	79.6	–	–	–	–
CCC(C)Sc1nc2c(c(=O)[nH]1)C(c1cccs1)C1=C(CCCC1=O)N2 (centres undefined)	82	–	–	–	–
SMILES	CHOP inh	UPR CHOP act	697 NFkB inh	Jurkat NFkB inh	XBP1 UPR activ
C=CCOc1ccc(/C=C2\SC(=S)N(C(C(=O)O)c3ccccc3)C2=O)cc1 (centres undefined)	90	·	·	·	·
CCOc1ccc(CN2CCC(n3nccc3NC(=O)c3ccccc3OC)CC2)cc1	·	–	–	–	–
Cc1cc(C)c(S(=O)(=O)/N=C2\C=C(NS(=O)(=O)c3ccccc3)C(=O)c3ccccc32)c(C)c1	·	–	–	–	–
COc1ccc(Cc2nc3ccccc3n2CC(=O)N/N=C/c2ccc(O)cc2)cc1OC	–	–	–	–	–
CC(=O)Nc1cccc(NC(=O)CSc2ncc(-c3ccc(Cl)cc3)n2Cc2ccco2)c1	88	–	–	–	–
CN(C)c1ccc(/C=C/c2nc3ccccc3s2)cc1	81.1	–	–	–	–
CCOc1cc(N2CCOCC2)c(OCC)cc1NC(=O)COc1ncnc2ccccc12	–	–	–	–	–
